This note sets out measurements from ChEMBL document CHEMBL3526048, “In vitro metabolism of rivoglitazone, a novel peroxisome proliferator-activated receptor γ agonist, in rat, monkey, and human liver microsomes and freshly isolated hepatocytes” (Drug Metab Dispos, 2011).

In series [1] the target is T1, UDP-glucuronosyltransferase 1A1 (Homo sapiens, UniProt P22309).
T1 sequence (P22309 whole entry): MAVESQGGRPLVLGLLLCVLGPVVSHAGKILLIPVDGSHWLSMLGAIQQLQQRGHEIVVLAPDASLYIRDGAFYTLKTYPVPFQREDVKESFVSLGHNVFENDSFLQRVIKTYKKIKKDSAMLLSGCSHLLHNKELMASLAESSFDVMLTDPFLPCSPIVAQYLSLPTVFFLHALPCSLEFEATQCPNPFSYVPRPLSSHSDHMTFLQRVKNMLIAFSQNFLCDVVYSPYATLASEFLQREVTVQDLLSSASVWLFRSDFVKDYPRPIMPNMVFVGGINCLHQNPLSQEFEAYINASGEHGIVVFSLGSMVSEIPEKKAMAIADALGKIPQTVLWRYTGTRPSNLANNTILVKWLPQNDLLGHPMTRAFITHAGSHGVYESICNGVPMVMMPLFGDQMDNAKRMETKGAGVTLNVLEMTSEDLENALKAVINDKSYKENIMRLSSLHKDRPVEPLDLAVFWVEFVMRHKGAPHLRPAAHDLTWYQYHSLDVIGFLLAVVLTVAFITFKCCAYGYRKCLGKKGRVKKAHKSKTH
Description: Activity of human UGT1A1 expressed in microsomes isolated from baculovirus infected insect cell assessed as enzyme-mediated 2-mercapto-3-(4-((6-methoxy-1-methyl-1H-benzo[d]imidazol-2-yl)methoxy)phenyl)propanoic acid formation at 20 uM after 4 hrs by radio-HPLC/LC-MS/MS analysis in presence of UDPGA. It counts as ADME. The essentials: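 Alamethicin (50 μg/mg protein, 15 min on ice) pretreated expressed human UGT microsomes (1 mg/ml protein) from baculovirus-infected insect cells. Incubation with [¹⁴C]rivoglitazone (20 μM) in 100 mM Tris-HCl (pH 7.5) with 10 mM MgCl₂, started by 5 mM UDPGA, 4 h at 37°C with shaking. UGT insect-cell control supersomes were run alongside. Acetonitrile stop, concentrated supernatant analysed by radio-HPLC, LC-MS and LC-MS/MS.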

The next series concerns Liver microsome. Description: Drug metabolism in Sprague-Dawley rat liver microsomes assessed as formation of 5-(4-((6-methoxy-1H-benzo[d]imidazol-2-yl)methoxy)benzyl)thiazolidine-2,4-dione at 20 uM after 2 hrs by radio-HPLC/LC-MS/MS analysis in presence of NADPH-generating system and NADPH-generating system/SAM. The series is classed as ADME. On the technique in general: Liver microsomes are a subcellular fraction often used to study metabolism.

The target in the next series is Cytochrome P450 2C9 (Homo sapiens, UniProt P11712). Briefly: Activity of human CYP2C9 expressed in microsomes isolated from baculovirus infected insect cell assessed as enzyme-mediated 5-(4-((6-hydroxy-1-methyl-1H-benzo[d]imidazol-2-yl)methoxy)benzyl)thiazolidine-2,4-dione formation at 20 uM after 2 hrs by radio-HPLC/LC-MS/MS analysis in presence of NADPH-generating system and NADPH-generating system/SAM. The series is classed as ADME.
Cytochrome P450 2C9, sequence (P11712 whole entry): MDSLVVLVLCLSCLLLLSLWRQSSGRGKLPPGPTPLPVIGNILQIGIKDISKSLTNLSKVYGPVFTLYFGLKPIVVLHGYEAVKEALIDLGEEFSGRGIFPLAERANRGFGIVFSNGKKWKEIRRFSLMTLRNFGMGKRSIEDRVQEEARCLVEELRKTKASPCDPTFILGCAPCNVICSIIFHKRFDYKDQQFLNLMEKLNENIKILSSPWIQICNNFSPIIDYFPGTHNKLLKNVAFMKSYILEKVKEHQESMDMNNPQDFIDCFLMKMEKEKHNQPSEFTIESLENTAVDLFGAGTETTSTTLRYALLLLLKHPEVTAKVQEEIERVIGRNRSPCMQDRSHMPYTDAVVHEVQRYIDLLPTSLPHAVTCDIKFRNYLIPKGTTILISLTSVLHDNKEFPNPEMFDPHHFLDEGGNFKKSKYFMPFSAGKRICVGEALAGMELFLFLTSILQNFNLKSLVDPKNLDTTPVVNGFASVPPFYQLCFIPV

The next series concerns the target T2, Cytochrome P450 1A2 (Homo sapiens, UniProt P05177).
T2 sequence (P05177 whole entry): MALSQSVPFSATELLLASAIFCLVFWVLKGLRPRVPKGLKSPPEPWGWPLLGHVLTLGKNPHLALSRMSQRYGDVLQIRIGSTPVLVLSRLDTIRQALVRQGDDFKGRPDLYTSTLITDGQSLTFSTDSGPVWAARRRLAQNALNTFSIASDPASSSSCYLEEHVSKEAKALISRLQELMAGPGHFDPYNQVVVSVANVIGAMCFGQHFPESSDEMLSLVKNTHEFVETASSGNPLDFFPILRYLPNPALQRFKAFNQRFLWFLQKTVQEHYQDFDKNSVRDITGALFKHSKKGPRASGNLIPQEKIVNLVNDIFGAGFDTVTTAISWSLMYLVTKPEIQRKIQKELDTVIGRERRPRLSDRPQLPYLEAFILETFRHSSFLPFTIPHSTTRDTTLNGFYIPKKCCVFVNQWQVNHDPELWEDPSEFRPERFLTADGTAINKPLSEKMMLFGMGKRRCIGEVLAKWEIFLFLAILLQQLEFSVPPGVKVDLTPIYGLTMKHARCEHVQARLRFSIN
Description: Activity of human CYP1A2 expressed in microsomes isolated from baculovirus infected insect cell assessed as enzyme-mediated (2S,3S,4S,5R,6R)-3,4,5-trihydroxy-6-(5-(4-((6-methoxy-1-methyl-1H-benzo[d]imidazol-2-yl)methoxy)benzyl)-2,4-dioxothiazolidin-3-yl)tetrahydro-2H-pyran-2-carboxylic acid formation at 20 uM after 2 hrs by radio-HPLC/LC-MS/MS analysis in presence of UDPGA and UDPGA/SAM. It counts as ADME.

A further series deals with Cytochrome P450 3A4 (Homo sapiens, UniProt P08684). Briefly: Activity of human CYP3A4 expressed in microsomes isolated from baculovirus infected insect cell assessed as enzyme-mediated 2-amino-3-((1-carboxy-2-(4-((6-methoxy-1-methyl-1H-benzo[d]imidazol-2-yl)methoxy)phenyl)ethyl)disulfanyl)propanoic acid formation at 20 uM after 2 hrs by radio-HPLC/LC-MS/MS analysis. It counts as ADME. The essentials:
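Baculovirus-insect-cell microsomes expressing the human CYP (1 mg/ml protein) were incubated with [14C]rivoglitazone (20 μM) in 50 mM potassium phosphate (pH 7.4) or 100 mM Tris-HCl (pH 7.5) with an NADPH-generating system (2 mM NADP+, 20 mM glucose 6-phosphate, 2 units/ml G6PDH, 10 mM MgCl2) for 2 h at 37°C. Insect-cell control supersomes served as the control. Reactions were stopped with acetonitrile, and the concentrated supernatants were analysed by radio-HPLC, LC-MS and LC-MS/MS.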

Series [2] in a line: Drug metabolism in monkey hepatocytes assessed as formation of 3-(4-((6-methoxy-1-methyl-1H-benzo[d]imidazol-2-yl)methoxy)phenyl)-2-(methylthio)propanamide at 30 uM after 3 hrs by radio-HPLC/LC-MS/MS analysis in presence of NADPH-generating system/SAM. To be noted: cynomolgus monkey.
Series [3] can be described thus: Drug metabolism in monkey hepatocytes assessed as formation of 2-mercapto-3-(4-((6-methoxy-1-methyl-1H-benzo[d]imidazol-2-yl)methoxy)phenyl)propanoic acid at 30 uM after 3 hrs by radio-HPLC/LC-MS/MS analysis in presence of UDPGA, UDPGA/SAM and NADPH-generating system. To be noted: cynomolgus monkey.
A short description of series [4]: Drug level in cynomolgus monkey liver microsomes treated with [14C]-rivoglitazone at 20 uM after 2 to 4 hrs by radio-HPLC/LC-MS/MS analysis in presence of UDPGA, UDPGA/SAM and NADPH-generating system. The series is classed as ADME, Macaca fascicularis.

Cytochrome P450 3A4, sequence (P08684 whole entry): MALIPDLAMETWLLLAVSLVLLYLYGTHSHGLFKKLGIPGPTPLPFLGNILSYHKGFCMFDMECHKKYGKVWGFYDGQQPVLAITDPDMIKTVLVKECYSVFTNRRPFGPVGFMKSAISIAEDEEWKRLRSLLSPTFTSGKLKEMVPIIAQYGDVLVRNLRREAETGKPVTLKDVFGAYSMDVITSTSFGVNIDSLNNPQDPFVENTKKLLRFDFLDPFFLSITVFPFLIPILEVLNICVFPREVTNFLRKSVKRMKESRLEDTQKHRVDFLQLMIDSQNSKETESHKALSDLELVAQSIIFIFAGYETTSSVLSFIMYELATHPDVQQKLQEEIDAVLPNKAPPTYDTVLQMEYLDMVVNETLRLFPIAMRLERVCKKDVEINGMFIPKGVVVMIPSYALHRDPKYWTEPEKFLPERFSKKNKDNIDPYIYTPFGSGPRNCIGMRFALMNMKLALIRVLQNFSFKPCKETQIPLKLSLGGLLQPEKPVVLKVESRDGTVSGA

On to `COc1ccc2nc(COc3ccc(C[14CH]4SC(=O)NC4=O)cc3)n(C)c2c1.Cl` (racemic), for which the Drug metabolism entry was “metabolite_not_detected” in series [1]; “metabolite_detected” with Liver microsome; “metabolite_detected” at Cytochrome P450 2C9; “metabolite_not_detected” on Cytochrome P450 1A2; “metabolite_not_detected” on Cytochrome P450 3A4; “metabolite_detected” in series [2]. Moreover, the Drug metabolism result in series [3] is on record as “metabolite_not_detected”.
Take `COc1ccc2nc(COc3ccc(CC(S)C(=O)O)cc3)n(C)c2c1` (stereo not drawn): the Drug metabolism result in series [4] is recorded as “metabolite_detected”.
